# Assay outcomes (PubChem BioAssay)
# PRMT1 FP inh: blocks human protein arginine methyltransferase 1. Q99873. recombinant PRMT1, activity-based probe fluorescence polarization. inhibition, % at 2.79 µM. hit rate 1.3% among 370,000. AID 652257;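 active = inhibition above about 21% made by adding two undisclosed values, limit read from the data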
# SIAE primary: human SIAE inhibition, primary screen | AID 1053197 | inhibition, % at 9.66 µM | hit rate 0.69% among 370,000 | SIAE FP-Rh probe binding, fluorescence polarization | Q9HAT2;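 active = inhibition above a cutoff: mean of compounds within the control limits plus 3 SD of those, cut at about 17% in these data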;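 note: 0% = plate median of compound wells and 100% = probe without SIAE protein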
# Target sequence (Q9HAT2 whole entry, looked up): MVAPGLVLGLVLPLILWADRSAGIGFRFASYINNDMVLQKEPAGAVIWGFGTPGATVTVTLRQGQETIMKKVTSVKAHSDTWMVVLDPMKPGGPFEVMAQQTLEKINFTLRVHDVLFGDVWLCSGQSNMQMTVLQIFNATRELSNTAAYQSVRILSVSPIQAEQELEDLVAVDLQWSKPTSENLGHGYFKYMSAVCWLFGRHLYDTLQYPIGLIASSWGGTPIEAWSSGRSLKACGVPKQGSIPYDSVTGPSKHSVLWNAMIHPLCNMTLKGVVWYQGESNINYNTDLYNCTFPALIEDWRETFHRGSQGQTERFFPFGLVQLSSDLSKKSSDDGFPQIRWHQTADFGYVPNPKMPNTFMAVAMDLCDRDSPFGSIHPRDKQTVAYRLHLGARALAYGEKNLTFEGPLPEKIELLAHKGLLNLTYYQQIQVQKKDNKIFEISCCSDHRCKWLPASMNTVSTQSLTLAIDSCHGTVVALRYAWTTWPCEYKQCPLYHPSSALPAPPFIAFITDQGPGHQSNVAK
# TCR-CD3 inh: human TCR-CD3 binding inhibition; inhibition, % at 9.4 µM; AID 651800; TAMRA-labeled TCR probe fluorescence, biochemical; hit rate 0.37% among 360,000;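 note: recombinant mutant TCR 2C K166C tagged with TAMRA read by polarization; 0% = receptor in buffer alone and 100% = receptor with positive control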
# mABHD4 FP: inhibitors of mouse ABHD4. purified mABHD4, FP-Rh probe fluorescence polarization. inhibition, % at 8.92 µM. hit rate 0.54% among 370,000;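 active = inhibition exceeding the mean over every tested compound plus 3 SD, cut at about 30% in these data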;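 note: 0% = plate median of compound wells and 100% = S159A mutant with DMSO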
#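 assay system = mABHD4 protein | compound dosing = single nominal dose of 8.92 µM, 0.89% DMSO final | read-out basis = percent inhibition of probe binding, normalized to plate controls | schedule = Enzyme–compound pre-incubation 45 min, then probe 60 min, both 25 °C | detection = fluorescence polarization, excitation 525 nm, emission 598 nm, BODIPY TMR filters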
# ATG4B inh: inhibitors of human ATG4B cysteine protease; Q9Y4P1; ATG4B cleavage of LC3-PLA2, NBD-HPC fluorescence, 1 h; inhibition, % at 8.33 µM; hit rate 0.51% among 340,000; AID 504462; in the data active = inhibition above about 40%
# HTRA1 inh: blocks human HTRA1 serine peptidase. recombinant HTRA1, FP-rhodamine activity-based probe, fluorescence polarization. hit rate 0.5% among 340,000. AID 504803. inhibition, % at 5.96 µM. Q92743; in the data active = inhibition above about 36%;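 note: 0% = enzyme with DMSO and 100% = wells lacking enzyme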
# BSA TAMRA ctr: BSA probe counter-screen for TCR-CD3 inhibitors | shares compounds with TCR-CD3 inh | TAMRA-labeled BSA probe fluorescence counterscreen | inhibition, % at 9.4 µM | hit rate 10% among 1,200 | AID 652035; in the data active = inhibition above about 23%;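 note: 0% = buffer low control and 100% = reference high control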
# TCR-CD3 inh conf: confirmation of human TCR-CD3 interaction inhibitors; hit rate 48% among 1,200; TAMRA-labeled TCR probe fluorescence binding assay; inhibition, % at 9.4 µM; shares compounds with TCR-CD3 inh
# PRMT1 inh conf: confirmation of human PRMT1 inhibitors; shares compounds with PRMT1 FP inh; recombinant His-PRMT1, activity-based probe fluorescence polarization; inhibition, % at 2.79 µM; hit rate 42% among 3,300; AID 687036;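 active = mean inhibition across replicates above the hit cutoff derived for the earlier primary screen, cut at about 22% in these data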
# mABHD4 conf: ABHD4 (mouse) inhibition, FP confirmation; shares compounds with mABHD4 FP; hit rate 55% among 1,800; inhibition, % at 8.92 µM; purified mABHD4, FP-Rh probe fluorescence polarization;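 active = mean inhibition across replicates above the hit cutoff set in the primary screen, cut at about 30% in these data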;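 note: 0% = wild-type ABHD4 with DMSO and 100% = catalytically dead S159A mutant with DMSO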
# An asterisk follows results filed as active; . = no result given; ! = not active in a repeat. An excerpt weighted towards active compounds, which were near 2.9% of everything screened. Cut-off read from the data, not from the text of the source, unless noted: active = inhibition above about 19%; inactive = the rest.
SMILES,PRMT1 FP inh,SIAE primary,TCR-CD3 inh,mABHD4 FP,ATG4B inh,HTRA1 inh,BSA TAMRA ctr,TCR-CD3 inh conf,PRMT1 inh conf,mABHD4 conf
CC(=O)OCCNc1cc(N2CCN(C)CC2)c2noc3c2c1C(=O)c1ccccc1-3,3,16,24*,32*,-13,25,11,11,.,1
Nc1ncnc2oc(-c3ccco3)c(-c3ccco3)c12,61*,36*,58*,34*,-8,23,-5,27*,.,4
O=C(Nc1nc2ncccn2c1-c1ccc(C(F)(F)F)cc1)C1CC1,-5,-3,.,7,.,.,.,.,.,.
CC1=C(C)C(=O)C(N2CCOCC2)=CC1=O,-2,-2,13,12,10,1,.,.,.,.
O=C(O)c1ccccc1C1=Nc2ccc(O)cc2Oc2cc(O)ccc21,47*,13,34*,30*,-20,17,57*,47*,65*,61*
NC(=O)c1sc2nc3c(c(-c4ccco4)c2c1N)CCC3,47*,3,19*,30*,13,26,4,3,4,8
COc1ccc2c(n1)Sc1nc3ccccc3nc1N2,78*,9,48*,32*,.,3,-3,1,20,10
O=C1NC(=S)NC1=Cc1ccco1,64*,-5,24*,33*,5,14,4,21*,13,6
Cc1cc(N2CCN(Cc3ccccc3)CC2)n2nc(C)nc2n1,-11,1,.,4,.,.,.,.,.,.
CC(=C\c1ccccc1)/C=C1/SC(=S)N(C(C(=O)O)C(C)C)C1=O (centres undefined),11,-1,2,-11,26,-29,.,.,.,.
Clc1cnc(N/N=C/c2ccncc2)c(Cl)c1,-4,2,-8,5,-5,3,.,.,.,.
NC(=O)c1sc2nc(-c3ccco3)ccc2c1N,51*,0,20*,25,6,8,-6,2,17,.
CC1COCC(C)N1S(=O)(=O)c1ccc2c(c1)CCN2C(=O)C1CCC1 (centres undefined),-2,4,.,1,.,.,.,.,.,.
COc1ccc(-c2csc(Nc3ncccc3C)n2)cc1OC,-1,0,-1,15,6,5,.,.,.,.
Cc1nc(S/C(=C\c2ccc(-c3ccc(C(=O)O)c(Cl)c3)o2)C(=O)O)n[nH]1,33*,4,65*,39*,6,6,2,67*,39*,54*
CC(C)CNc1cccc2c1S(=O)(=O)N(Cc1cn(Cc3ccc(F)cc3)nn1)Cc1ccccc1O2,1,1,.,22,.,.,.,.,.,.
CC1(C(=O)O)CCCN1C(=O)c1ccc(Cl)cc1Cl (centres undefined),4,-5,-6,1,.,.,.,.,.,.
NCCc1nnc(SCC(=O)Nc2cccc(Cl)c2)o1,25*,1,2,1,6,-5,.,.,14,.
Cc1cc2cc(CNC(=O)c3ccc(Br)o3)ccc2n1C,36*,-3,22*,-7,4,-1,6,7,5,.
Cc1cc(N2CCN(C(=O)c3ccco3)CC2)c2ccccc2n1,-6,5,-1,-1,-1,4,.,.,.,.
CSc1nc(NCCOCCO)c2sc3nc(-c4ccco4)c4c(c3c2n1)CCC4,41*,7,20*,8,-4,-36,-3,0,24*,.
C#CCN1c2ccccc2Sc2cccnc21,63*,8,47*,5,16,7,2,2,13,.
COC(=O)C1C(O)=C(C=Nc2ccc(N)cc2)C(=O)CC1(C)C (centres undefined),3,16,26*,38*,-12,27,-5,1,.,5
Cc1c(C(=O)NCc2cccs2)oc2ccc(Br)cc12,4,-1,-5,-5,-4,-34,.,.,.,.
CC(=O)c1c2c3c(cccc3n(C)c1=O)C(=O)c1ccccc1-2,.,.,.,.,0,.,.,.,.,.
SMILES,PRMT1 FP inh,SIAE primary,TCR-CD3 inh,mABHD4 FP,ATG4B inh,HTRA1 inh,BSA TAMRA ctr,TCR-CD3 inh conf,PRMT1 inh conf,mABHD4 conf
C[n+]1cc2c3c(ccc2c2ccc4cc5c(cc4c21)OCO5)OCO3,61*,19*,20*,68*,.,.,19,24*,85*,71*
CC(=O)Nc1ccc(S(=O)(=O)NCc2ccc3c(c2)cc(C)n3C)cc1,14,15,54*,46*,-1,27,-1,1,.,-13
CN(c1ccccc1)S(=O)(=O)c1ccc(NC(=O)CC(=O)c2ccccc2)cc1,0,-69,56*,32*,9,-20,7,5,.,-73
COc1ccc(C(=O)Nc2ncc3c(n2)CC(c2ccco2)CC3=O)cc1 (centres undefined),6,6,7,3,-6,-2,.,.,.,.
COCCCn1c(SCc2nnc(-c3ccc(OC)c(OC)c3)o2)nc2ccccc2c1=O,2,-7,-1,17,7,-2,.,.,.,.
COC(=O)[C@H](C(C)C)N1CCc2nnn(CC3CCCCC3)c2-c2ccccc2S1(=O)=O,2,1,.,6,.,.,.,.,.,.
CCc1ccccc1-c1cc(C(=O)OC)c2n(c1=O)CCC2,-1,-3,.,7,.,.,.,.,.,.
O=C(O)c1ccccc1-c1c2cc(I)c(=O)c(I)c-2oc2c(I)c(O)c(I)cc12,83*,-292,-258,-243,-6,-149,.,.,75*,.
O=C(c1ccc(-c2ccc([N+](=O)[O-])cc2)o1)N1CCCCC1,46*,0,-4,3,9,0,.,.,11,.
CCN=c1scc(-c2cccs2)n1/N=C/c1cc(OC)ccc1O,-3,11,7,3,5,-1,.,.,.,.
N#CCC[C@H]1CC[C@]2(CCCN(S(=O)(=O)c3ccccc3)C2)O1,1,4,.,-9,.,.,.,.,.,.
O=C1c2ccc3c4c(ccc(c24)C(=O)N1CCCCO)C(=O)N(CCCCO)C3=O,9,17,34*,38*,-4,18,40*,25*,.,27
CC1(C)CC(=O)C(C=Nc2ccc(N)cc2)=C(O)C1,9,11,23*,35*,2,26,0,-1,.,-7
